In the library only some 4.9% were active in any assay of this set; here they are far more common.
NF-kB neuron act – NF-kB expression increase, human neuronal cells | NF-kB reporter expression; active compounds read high | fold change at 12.5 µM | 1.6% of 190,000 active | AID 1239; in the data active = fold change above about 3.3
STAT1 blocker – reduces IFN-gamma driven STAT1 reporter signal | NIH 3T3 STAT1-luciferase reporter, luminescence | inhibition, % at 5.5 µM | 0.35% of 200,000 active | AID 920;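 active = inhibition above a set limit, the mean inhibition across all tested compounds plus 3 SD, cut at about 34% in these data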
STAT3 inh – reduces IL-6 driven STAT3 reporter signal. inhibition, % at 5.5 µM. U3A cells, IL-6 STAT3-luciferase reporter, luminescence; host cell line lacks STAT1. 0.89% of 190,000 active;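 active = inhibition above the mean inhibition across all screened compounds plus 3 SD, cut at about 44% in these data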
STAT3 act-1 – STAT3 signaling activation | U3A cells, IL-6 STAT3-luciferase reporter, luminescence; 100% = signal with IL-6 EC80 alone | activation (% of control), % at 5.6 µM | 0.91% of 190,000 active;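 active = activation above the screen-wide mean of compound activation plus 3 SD, cut at about 130% in these data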
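Material: human STAT1-deficient U3A cells with stable STAT3-luciferase reporter / Probe or stimulus: IL-6 stimulus at 33 ng/mL final / Schedule: 1 h compound pre-exposure, 6 h IL-6 stimulation, 37 °C / Technique: luminescence / Read-out basis: percent of IL-6-only median luminescence / Control set: IL-6-only high control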
STAT1 act-1 – increases IFN-gamma driven STAT1 reporter signal | NIH 3T3 STAT1-luciferase reporter, luminescence; 100% = IFN-gamma alone, no compound | activation (% of control), % at 5.5 µM | 2.6% of 200,000 active | AID 932;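 active = activation above the screen-wide mean activation plus 3 SD, cut at about 130% in these data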
APP 5'UTR act – activates APP 5'UTR luciferase reporter. SH-SY5Y APP 5'UTR luciferase reporter, luminescence; zero percent = DMSO vehicle wells. activation, % at 2 µM. 1% of 190,000 active. AID 1276;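 active = activation above a set limit, based on mean plus 3 SD of controls, cut at about 140% in these data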
STAT3 act-2 – confirmation of STAT3 signaling activators | shares compounds with STAT3 act-1 | U3A STAT3-luciferase reporter, IL-6 potentiation, luminescence; U3A cells lack STAT1; 100 means same as IL-6 alone | potentiation (% of control), % at 5.7 µM | 64% of 1,200 active;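 active = percent activation of the STAT3 luciferase reporter above a set limit taken from the earlier primary screen, cut at about 130% in these data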
NFkB act 2 – NF-kappaB activation in STAT3 activator counter-screen | human cells, NF-kappaB reporter activation | 11% of 1,200 active | shares compounds with STAT3 act-1 | activation (% of control), % at 5.7 µM; in the data active = activation above about 120%;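 note: reporter induced by TNF-alpha stimulation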
STAT1 act-2 – activates STAT1, counter-screen to STAT3 activators; shares compounds with STAT3 act-1; NIH 3T3 STAT1-luciferase reporter, IFN-gamma, luminescence; activation (% of control), % at 5.7 µM; 13% of 1,200 active; AID 1318;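 active = activation above the solvent-only control well mean plus 3 SD, set per screening run, cut at about 120% in these data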
Hits are given with their value; 0 = inactive; - = not tested or not shown.

SMILES	NF-kB neuron act	STAT1 blocker	STAT3 inh	STAT3 act-1	STAT1 act-1	APP 5'UTR act	STAT3 act-2	NFkB act 2	STAT1 act-2
Cc1ccc(NP(=O)(c2ccc(N(C)C)cc2NC(=O)c2cccs2)N2CCOCC2)cc1Cl (centres undefined)	0	0	0	0	0	0	-	-	-
CCOC(=O)N1CCN(C(=O)c2ccc3nc4ccsc4c(=O)n3c2)CC1	0	0	0	137	0	0	134	0	0
COc1cccc(-c2nnc3n2N=C(C(C)(C)C)CS3)c1	0	0	0	204	0	0	184	0	0
O=C(Nc1ccc(F)cc1F)c1cc(=O)n(-c2ccccc2)c(=O)[nH]1	0	0	0	0	0	0	-	-	-
CC(C)CC(=O)c1c[nH]c(C(=O)NCc2cccs2)c1	0	0	0	0	0	0	-	-	-
Cc1cccc(CNC(=O)CCc2nnc(C3CCCCC3)o2)c1	0	0	0	0	0	0	-	-	-
O=C(CCCSc1nc2ccccc2s1)NCc1ccco1	0	0	0	150	0	0	136	0	0
Cc1ccc2ncccc2c1NC(=S)NC(=O)c1ccccc1	0	0	0	136.6	0	0	146.4	0	0
COc1ccc(CCN2C(=O)C3C4C=CC(C5CC45)C3C2=O)cc1OC (centres undefined)	0	0	0	0	0	0	-	-	-
COc1ccc(N(CC(=O)O)S(=O)(=O)c2ccc(C)cc2)cc1Cl	0	0	0	0	0	0	-	-	-
CC(=O)Nc1ccc(N/C=C(\C=O)c2nc3ccccc3o2)cc1	0	0	0	147	0	0	151	0	0
CCOc1ccccc1C(=O)NN1C(=O)CCC1=O	0	0	0	143	0	0	155	0	0
CCc1ccccc1NC(=O)CCCSc1nc2ccccc2s1	0	0	0	0	0	0	-	-	-
COC(=O)C1=C(C)NC2=C(C(=O)CCC2)C1c1coc2ccccc2c1=O (centres undefined)	0	0	0	139	0	0	147	0	0
O=C(CCCn1c(=O)oc2ccccc21)N1CCc2ccccc2C1	0	0	0	161	0	0	152	0	0
O=C(CN(Cc1ccccc1)C(=O)c1csnn1)NCc1ccccc1	0	0	0	0	0	0	-	-	-
COCCn1nnnc1C(c1cc2cc(C)ccc2[nH]c1=O)N1CCc2ccccc21 (centres undefined)	0	0	0	150	0	-	0	0	0
CCOCCCNC(=O)c1ccc2c(c1)N=C(CC)c1cc(Br)ccc1S2	0	0	0	157	0	0	0	160	0
COc1cc(OC)cc(C(=O)Nn2cc(C(=O)Nc3c(F)cccc3F)c3ccccc3c2=O)c1	0	0	0	0	0	0	-	-	-
CC(C)C(=O)Nc1cccc(-c2nc3ccccc3c(=O)o2)c1	0	0	0	0	0	0	-	-	-
CC1CN(Cc2ccc(Cl)cc2Cl)CC(C)O1 (centres undefined)	0	0	0	141.6	0	0	0	0	125.2
COCCn1c(C)cc(C2=NNC(=Nc3ccc(OC)cc3)SC2)c1C	0	0	0	0	0	0	-	-	-
O=C(CNc1cccc2ccccc12)N/N=C/c1ccc(OC(=O)/C=C/c2ccco2)cc1	0	0	0	156	0	0	0	0	0
CN(C)/C=C1\C(=O)N(c2ccc(Cl)cc2)CS1(=O)=O	0	0	0	0	0	0	-	-	-
O=C(Nc1ccc(Nc2ccccc2)cc1)C(Cl)(Cl)Cl	0	0	0	0	0	0	-	-	-
SMILES	NF-kB neuron act	STAT1 blocker	STAT3 inh	STAT3 act-1	STAT1 act-1	APP 5'UTR act	STAT3 act-2	NFkB act 2	STAT1 act-2
Cc1cccc(NC(=S)NCC(c2cccnc2)N(C)C)c1C (centres undefined)	0	0	0	0	0	0	-	-	-
c1ccc(C2=Nc3ccccc3SC2c2nc3ccccc3[nH]2)cc1 (centres undefined)	6.69	0	0	158.0	0	0	146.6	130.3	152.3
COCCNC(=O)COc1ccc(Br)cc1Cl	0	0	0	0	0	0	-	-	-
Cc1coc2c1C(=O)C(=O)c1c-2ccc2c1CCCC2(C)C	0	0	-	-	0	0	-	-	-
O=C(Cc1coc2ccc3ccccc3c12)Nc1nnc(C2CC2)s1	0	0	0	152.6	0	0	147.5	0	0
COc1ccc(/C(C)=N/NS(=O)(=O)c2ccccc2)c(OC)c1	0	0	0	0	0	0	-	-	-
COc1ccc(C)c2sc(=NC(=O)c3ccccc3)n(C)c12	3.6	0	0	136	0	0	139	148	182
CCc1cc2c(NCCC(=O)O)nc(C)nc2s1	0	0	0	158	0	0	140	0	0
COc1cccc(C(=O)N/N=c2\sc3ccccc3n2C)c1	0	0	0	0	0	0	-	-	-
O=C(CCCn1cnc([N+](=O)[O-])n1)Nc1cccc2ccccc12	0	0	0	138.4	0	0	0	0	0
Cc1ccc(CNC(=O)c2cc3c(-c4ccc(Cl)cc4)nn(C)c3s2)o1	0	0	0	155.1	0	0	151.9	0	0
Fc1ccc2nc(Nc3nc4c(F)cccc4s3)sc2c1	0	0	0	140	0	0	169	0	130
CCC(=O)N1CCN(c2ccccc2NC(=O)COc2ccccc2Cl)CC1	0	0	0	155.6	0	0	142.7	0	0
O=c1c2ccccc2nc(/C=C/c2c[nH]c3ccccc23)n1CCO	0	0	0	136	0	0	136	0	126
c1ccc(SCCOCCn2cncn2)cc1	0	0	0	0	0	0	-	-	-
COc1ccc(N/C=C2\CCOC2=O)cc1	0	0	0	0	0	0	-	-	-
COc1ccc2cc(-c3[nH]ncc3CN3CCCN(c4ccccc4)CC3)ccc2c1	0	0	0	0	0	0	-	-	-
S=c1[nH]nc(-c2cc3c(s2)-c2ccccc2CC3)o1	0	0	0	0	0	0	-	-	-
CCn1cnc2cc(NCc3ccc(N(C)C)cc3)ccc21	0	0	0	0	0	0	-	-	-
CCCCn1cnc2cc(C)c(C)cc21	0	0	0	0	0	0	-	-	-

Screening data from PubChem.
